This is a sample that favours compounds with a hit; in the whole collection about 2.8% have one here.
pCIP destab: p/CIP-EGFP fusion destabilizers, primary screen, fluorescence, F442A cells; Q05BA5; 16 h; decrease of EGFP signal, % at 10 µM; 0.01% of 290,000 active; AID 1984, 2009;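 active means EGFP signal decrease of at least 30% at 10 µM or well 3 SD below plate mean, unless failing retest; inactive means the rest, including hits failing retest or dose response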
PP1 inh: PP1-alpha phosphatase inhibitors, primary screen, counter-screen for PP5 inhibitor project, biochemical, fluorescence, OMFP substrate, single point; Serine/threonine-protein phosphatase PP1-alpha catalytic subunit (Homo sapiens), P62136; purified PP1alpha; inhibition, % at 6.7 µM; 0.9% of 320,000 active; AID 2235, 2010;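 active means inhibition above the mean inhibition of all tested compounds plus 3 SD, computed separately for each screening campaign, cut at about 15% in these data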
Target sequence (P62136 whole entry, looked up): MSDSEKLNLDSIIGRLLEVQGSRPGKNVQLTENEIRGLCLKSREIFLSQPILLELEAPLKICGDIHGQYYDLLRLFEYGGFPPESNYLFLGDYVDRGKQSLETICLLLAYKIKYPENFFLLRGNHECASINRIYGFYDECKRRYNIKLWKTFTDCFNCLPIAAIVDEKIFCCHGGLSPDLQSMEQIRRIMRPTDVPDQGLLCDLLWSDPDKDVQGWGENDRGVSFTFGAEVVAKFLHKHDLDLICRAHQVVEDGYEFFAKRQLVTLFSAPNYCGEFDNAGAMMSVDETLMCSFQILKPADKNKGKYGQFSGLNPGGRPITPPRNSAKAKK
AI-2 QS mod: Vibrio harveyi AI-2 quorum sensing modulators, primary screen, JMH597 strain, luminescence/OD600 ratio; AID 2094, 2009; Vibrio harveyi JMH597 AI-2 luminescence/OD600 ratio, 9 h; active compounds read low; strain lacks LuxN and CqsS sensors; 0 = neutral-control median; activity change, % at 7.5 µM; 0.4% of 300,000 active; in the data active means activity change below about -75%, passing the limit was not always enough;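 further: luminescence divided by OD600 gain over 9 h not by final OD600 alone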
T cruzi inh: inhibitors of intracellular T. cruzi growth, primary screen, luminescence, NIH3T3 host cells; 1.4% of 300,000 active; AID 1885, 2009; inhibition, % (concentration not given with the values); T. cruzi beta-gal in NIH3T3, 90 h;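 active means mean inhibition across valid replicates above about 55%, limit read from the data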;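 further: signal also drops with host cell toxicity which is not excluded here; 0% = plate median of DMSO wells and 100% = zero luminescence signal; higher percent means less beta-gal luminescence so fewer parasites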
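Incubation – ≥90 h infection period, 3 h prior cell attachment · System – NIH/3T3 fibroblasts plus reporter T. cruzi · Doses – compound pinned at 50 nL/well, DMSO · Read-out basis – percent inhibition of parasite-derived β-gal signal · Signal – luminescent β-galactosidase signal after 60 min lysis · Also added – 5000 T. cruzi trypomastigotes/well · Medium – Low-serum DMEM with 2% FBS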
UBC13 polyUb: UBC13 polyubiquitin chain formation inhibitors, primary screen, biochemical, TR-FRET, uHTS | inhibition, % at 20 µM | 0.47% of 330,000 active; in the data active means inhibition above about 45%, passing the limit was not always enough
Target sequence (P61088 whole entry, looked up): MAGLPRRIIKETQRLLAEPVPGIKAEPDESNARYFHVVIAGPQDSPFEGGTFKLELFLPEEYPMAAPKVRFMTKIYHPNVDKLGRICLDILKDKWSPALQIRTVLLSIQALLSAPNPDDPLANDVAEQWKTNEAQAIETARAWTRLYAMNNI
PP1 confirm: PP1 phosphatase inhibitors, confirmation, biochemical, fluorescence, OMFP substrate, triplicate. AID 2358, 2010. inhibition, % at 6.7 µM. 52% of 1,900 active. shares compounds with PP1 inh. purified PP1alpha;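 active means mean PP1 inhibition above a set limit taken from the earlier primary screen, cut at about 15% in these data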
PP5 counter: PP5 phosphatase inhibition by PP1 hits, confirmation, counter-screen for PP1 inhibitor project, biochemical, fluorescence, triplicate | shares compounds with PP1 inh | purified PP5c, OMFP fluorescence | inhibition, % at 6.7 µM | 4% of 1,900 active;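 active means mean PP5 inhibition over triplicate wells above about 9.5% taken from the earlier PP1 screen, limit read from the data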
The depositor's hits bear a star; ? = inconclusive; · = no result given.

SMILES	pCIP destab	PP1 inh	AI-2 QS mod	T cruzi inh	UBC13 polyUb	PP1 confirm	PP5 counter
O=C(O)c1ccc(CSc2nnc(-c3ccccc3Br)o2)cc1	-7	-2	29	-8	-11	·	·
Cc1ccc(C(=O)O/N=C/c2c(N3CCOCC3)n(C)c3ccccc23)cc1	-13	21*	0	56*	18	-1	1
C/C(CC(=O)Nc1ccccc1C#N)=N\NC(=O)c1ccncc1	7	2	24	-16	-1	·	·
O=c1c(Cl)c(Cl)cnn1Cc1ccc(F)cc1	-21	-3	10	-18	16	·	·
CCN(CC)S(=O)(=O)c1cc(NC(=O)COC(=O)c2c(C)noc2C)ccc1C	·	-2	·	·	4	·	·
O=C1CC2(CCCC2)Oc2ccc(F)cc21	·	-1	11	-8	4	·	·
CN(CC(=O)Nc1ccc(S(=O)(=O)N2CCCC2)cc1)Cc1c(F)cccc1Cl	-3	-1	15	16	-2	·	·
O=C1CC(C(=O)Nc2ccc(Cl)c(Cl)c2)S/C(=N\N=C\c2ccco2)N1 (stereo unspecified)	0	22*	26	-21	-18	11	-5
Cc1nn(C)c(Sc2ccccc2N)c1[N+](=O)[O-]	3	-7	18	-3	-8	·	·
Cc1ccc2nc(-c3ccccn3)cc(C(=O)NCCc3ccc(F)cc3)c2c1	-8	-2	-1	10	12	·	·
CCc1nnc(NC(=O)c2ccc(S(=O)(=O)N3CCCc4ccccc43)cc2)o1	7	35*	13	60*	-7	28*	2
O=C(O)c1ccc(N/N=C/c2ccc(OC(=O)c3cccc(Cl)c3)cc2)cc1	-5	52*	10	-4	-24	14	-1
c1ccc(-n2cnc3ccccc32)nc1	5	-1	20	-5	-2	·	·
O=S(=O)(Nc1cccc(-c2ccc(N3CCCCCC3)nn2)c1)c1cccc(F)c1	-8	18*	28	3	-1	4	1
Nc1cc(=O)[nH]c(SCC(=O)N2N=C(c3ccc4ccccc4c3)CC2c2ccccc2)n1 (stereo unspecified)	-4	21*	14	-11	-10	3	0
COC(=O)C1=C(C)Nc2nnnn2C1c1cccnc1 (stereo unspecified)	-6	-4	4	6	-2	·	·
Cc1ccc2sc(N(CCCN(C)C)C(=O)c3ccc(S(=O)(=O)N(C)C)cc3)nc2c1C	-3	-1	7	38	13	·	·
Cn1cnnc1SCC(=O)Nc1ccc(OCc2ccccc2)cc1	13	24*	-16	3	10	4	-3
CC1=CC(C)(C)n2c(O)c(N=NC(N)=S)c3c(C)ccc1c32	-12	-1	21	22	19	·	·
c1cc(CCCc2ccncc2)ccn1	·	-3	·	·	4	·	·
Cc1cc(C2(O)C(=O)Nc3ccccc32)ccc1F (stereo unspecified)	-1	-2	7	4	9	·	·
Cc1ccc(-n2nc(C(=O)O)cc2-c2ccc(Cl)cc2)cc1	-8	47*	58	-4	1	47*	3
O=C(N/N=C/c1cc([N+](=O)[O-])ccc1O)c1cccc2cc[nH]c12	-9	29*	-22	57*	-9	20*	-4
O=C(Oc1ccc(/C=N/Nc2ccccc2)cc1)c1ccccc1	15	21*	28	-8	0	8	-3
CSc1nc(N(C)CCO)c2sc3nc(-c4ccco4)c4c(c3c2n1)CCC4	-4	30*	14	-25	38	31*	-1
SMILES	pCIP destab	PP1 inh	AI-2 QS mod	T cruzi inh	UBC13 polyUb	PP1 confirm	PP5 counter
CC1CCCN(S(=O)(=O)c2ccc(C(=O)Nc3nnc(C4CC4)o3)cc2)C1 (stereo unspecified)	-30	26*	17	-6	-11	16*	-2
Cc1ccc(-n2c(C)cc(-c3csc(N)n3)c2C)cc1	-4	19*	10	2	-17	2	-2
COC(=O)c1sc(N2C(=O)C(O)=C(C(=O)c3ccc(C)o3)C2c2cccs2)nc1C (stereo unspecified)	-21	23*	22	-19	-13	21*	0
CCc1ccc(-c2cnc3nc[nH]c(=O)c3n2)cc1	·	2	15	·	9	·	·
Cc1nn(-c2ccccc2)c(Cl)c1/C=N/Nc1ccc(S(=O)(=O)Nc2ccccc2C(=O)O)cc1[N+](=O)[O-]	-20	20*	52	-15	-71	11	-2
CCc1nnc(NC(=O)c2ccc(S(=O)(=O)N(CC(C)C)CC(C)C)cc2)o1	-12	25*	·	·	-6	30*	-2
COc1ccc(S(=O)(=O)N2CCN(c3ccccc3OC)CC2)cc1	0	1	16	3	0	·	·
COc1ccc(C(=O)OCC(=O)c2ccc(CNC(C)=O)s2)cc1	·	-1	·	·	-8	·	·
O=C(Nc1nnc(-c2ccc3c(c2)CCCC3)o1)c1ccc(Cl)cc1Cl	-10	32*	72	-3	-19	26*	-4
O=C(Nc1nc(-c2ccccn2)cs1)c1ccc([N+](=O)[O-])o1	-18	11	?	47	-25	·	·
O=C(C1=C(O)C(=O)N(c2nc3ccc(Cl)cc3s2)C1c1ccco1)c1ccco1 (stereo unspecified)	·	19*	·	·	-18	25*	-2
COc1ccc(S(=O)(=O)Nc2ccc(Cl)cn2)cc1	-4	-3	·	5	-1	·	·
Cc1coc2cc3oc(=O)c(CCC(=O)N4CCC(C(=O)O)(c5ccccc5)CC4)c(C)c3cc12	-7	-5	16	-3	7	·	·
O=C1CC(=C(c2ccccc2)c2ccccc2)C(=O)N1CCCCN1CCN(c2cccc(Cl)c2)CC1	8	25*	39	32	5	4	-2
C/C(=N\NC(=O)c1ccccn1)c1ccc(Cl)cc1	-2	-1	4	0	7	·	·
CCCCSc1nc(C)cc(SCC(=O)N/N=C/c2cccc(OC)c2O)n1	4	21*	19	1	-9	12	1
O=C1CSCC(=O)N1Cc1ccc(Cl)c(Cl)c1	-16	-1	1	-8	-2	·	·
COc1ccc(NC(=O)NNC(=O)COc2ccc3cc(Br)ccc3c2)cc1OC	6	25*	6	-4	-18	25*	-6

High-throughput results (PubChem BioAssay)
